Measured values: ChEMBL document CHEMBL1123413, “Synthesis and biological evaluation of 1-(1,2-benzisothiazol-3-yl)- and (1,2-benzisoxazol-3-yl)piperazine derivatives as potential antipsychotic agents” (J Med Chem, 1986)

Legend:
[1] = target: T1, Adrenergic receptor alpha-2 (Rattus norvegicus, UniProt P22086+P19328+P22909); assay: Binding affinity against alpha-2 adrenergic receptor was measured using radioligand ([3H]clonidine) binding assay; assay type: protein assay
T1 sequence (P22086 whole entry): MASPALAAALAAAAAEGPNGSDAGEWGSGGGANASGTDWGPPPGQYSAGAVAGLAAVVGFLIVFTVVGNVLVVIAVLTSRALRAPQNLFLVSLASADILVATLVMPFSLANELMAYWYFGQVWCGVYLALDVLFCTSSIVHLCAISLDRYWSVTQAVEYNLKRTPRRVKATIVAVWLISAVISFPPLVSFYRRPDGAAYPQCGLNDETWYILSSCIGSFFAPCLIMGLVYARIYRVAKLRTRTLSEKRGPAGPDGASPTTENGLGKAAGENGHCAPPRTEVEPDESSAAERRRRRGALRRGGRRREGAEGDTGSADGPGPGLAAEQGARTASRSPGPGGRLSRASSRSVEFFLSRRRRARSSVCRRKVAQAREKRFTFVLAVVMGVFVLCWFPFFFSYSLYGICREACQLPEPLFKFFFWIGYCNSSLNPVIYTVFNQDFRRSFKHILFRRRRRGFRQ
T1 sequence (P19328 whole entry): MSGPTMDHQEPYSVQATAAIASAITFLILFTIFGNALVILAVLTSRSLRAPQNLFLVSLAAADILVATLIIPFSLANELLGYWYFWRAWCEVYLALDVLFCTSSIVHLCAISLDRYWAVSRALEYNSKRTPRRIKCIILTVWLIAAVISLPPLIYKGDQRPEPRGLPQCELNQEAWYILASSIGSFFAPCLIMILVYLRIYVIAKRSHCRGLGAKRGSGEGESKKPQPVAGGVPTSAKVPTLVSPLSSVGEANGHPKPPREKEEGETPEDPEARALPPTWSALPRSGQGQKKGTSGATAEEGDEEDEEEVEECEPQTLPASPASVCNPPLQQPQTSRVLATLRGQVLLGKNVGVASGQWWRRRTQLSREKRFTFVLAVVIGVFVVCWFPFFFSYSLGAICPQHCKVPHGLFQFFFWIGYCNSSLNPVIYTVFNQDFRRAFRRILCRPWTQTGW
T1 sequence (P22909 whole entry): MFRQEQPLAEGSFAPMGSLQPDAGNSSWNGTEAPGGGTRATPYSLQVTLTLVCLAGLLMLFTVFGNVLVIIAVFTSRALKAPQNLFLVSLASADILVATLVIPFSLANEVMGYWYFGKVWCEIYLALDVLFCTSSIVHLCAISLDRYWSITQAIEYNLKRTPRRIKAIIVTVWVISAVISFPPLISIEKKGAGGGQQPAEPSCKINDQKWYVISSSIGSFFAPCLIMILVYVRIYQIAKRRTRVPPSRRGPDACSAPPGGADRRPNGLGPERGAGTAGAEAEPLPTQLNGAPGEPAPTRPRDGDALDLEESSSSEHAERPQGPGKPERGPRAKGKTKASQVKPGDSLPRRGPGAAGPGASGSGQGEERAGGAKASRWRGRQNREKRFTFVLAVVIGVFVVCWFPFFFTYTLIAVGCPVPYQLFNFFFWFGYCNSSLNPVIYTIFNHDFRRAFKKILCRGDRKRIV

Rattus norvegicus [2] = species: Rattus norvegicus; assay: Compound was tested for inhibition of hexobarbatial potentiation in rat.; assay type: functional
How it was run: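 Hexobarbital sodium (40 mg/kg, ip) was given to nonfasted male rats 15, 30, 60 or 120 min after test drug, or 15 min after vehicle (distilled H2O or 0.5% methocel). Loss of righting reflex of 1-min duration was scored over about 10–15 min. Dose response at peak-effect time used 10 rats/dose; ED50 and fiducial limits by Berkson.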

Rattus norvegicus [3] = species: Rattus norvegicus; assay: Compound was tested for inhibition of conditioned avoidance response (CAR ); assay type: functional
How it was run: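 Rats trained to avoid an electric shock, test compound given orally, and block of the conditioned avoidance response scored. ED50 (mg/kg, po) with fiducial limits by the method of Berkson.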

[4] = Lethal dose after intraperitoneal administration in mouse; assay type: toxicity, organism-based; details: in vivo, ip, read-out: ALD50
Mus musculus = species: Mus musculus; assay: Compound was tested for inhibition of norepinephrine lethality in mouse; assay type: functional
How it was run: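 Groups of 10 nonfasted male mice dosed orally with test compound (initial 100 mg/kg) or vehicle (distilled H2O or 0.5% methocel). Active compounds retested at lower doses, 10 mice/dose, for dose response. ED50 by Berkson's method.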

[5] = Lethal dose after administration in mouse; assay type: toxicity, organism-based; details: in vivo, read-out: ALD50
Rattus norvegicus [6] = species: Rattus norvegicus; assay: Compound was tested for inhibition of spontaneous motor activity in rat.; assay type: functional
[7] = Binding affinity against glycine receptor was measured using radioligand ([3H]strychnine) binding assay
Rattus norvegicus [8] = species: Rattus norvegicus; assay: Compound was tested for inhibition of ethanol potentiation in rat.; assay type: functional
How it was run: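 Nonfasted male rats received test drug or vehicle (distilled H2O or 0.5% methocel). EtOH (10 mL of 20% solution/kg, ip) followed at 15, 30, 60 or 120 min post-drug; the vehicle group got it at 15 min. Rats were watched about 10–15 min for loss of righting reflex lasting 1 min. Dose response at peak time used 10/dose; ED50 by Berkson.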

Rattus norvegicus [9] = species: Rattus norvegicus; assay: Compound was tested for its ability to induce catalepsy in rats.; assay type: functional
How it was run: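 Catalepsy was induced in rats with orally dosed compound as a predictor of extrapyramidal liability. ED50 (mg/kg, po) with fiducial limits by Berkson's method.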

[10] = Binding affinity against imipramine receptor was measured using radioligand ([3H]-imipramine) binding assay; set-up: species or system Rattus norvegicus

Cl.O=C1CC2(CCCC2)CC(=O)N1CCCCN1CCN(c2nsc3ccccc23)CC1 [TIOSPIRONE HYDROCHLORIDE]
IC50 [1]: > 1000 nM | ED50 (Rattus norvegicus [2]): 6.7 mg/kg | ED50 (Rattus norvegicus [3]): 10.5 mg/kg | LD50 [4]: 1530 mg/kg | ED50 (Mus musculus): 12.5 mg/kg | LD50 [5]: 1850 mg/kg | ED50 (Rattus norvegicus [6]): 8.4 mg/kg | IC50 [7]: > 1000 nM | ED50 (Rattus norvegicus [8]): 9.3 mg/kg | ED50 (Rattus norvegicus [9]): 84.4 mg/kg | IC50 [10]: > 1000 nM
